Laboratory results reported in ChEMBL document CHEMBL1142383, “Discovery of potent cholecystokinin-2 receptor antagonists: elucidation of key pharmacophore elements by X-ray crystallographic and NMR conformational analysis” (Bioorg Med Chem, 2008).

What was measured:
[1] = target: T1, Cholecystokinin receptor type A (Homo sapiens, UniProt P32238); assay: Displacement of [125I]CCK8S from human CCK1R
T1 sequence (P32238 whole entry): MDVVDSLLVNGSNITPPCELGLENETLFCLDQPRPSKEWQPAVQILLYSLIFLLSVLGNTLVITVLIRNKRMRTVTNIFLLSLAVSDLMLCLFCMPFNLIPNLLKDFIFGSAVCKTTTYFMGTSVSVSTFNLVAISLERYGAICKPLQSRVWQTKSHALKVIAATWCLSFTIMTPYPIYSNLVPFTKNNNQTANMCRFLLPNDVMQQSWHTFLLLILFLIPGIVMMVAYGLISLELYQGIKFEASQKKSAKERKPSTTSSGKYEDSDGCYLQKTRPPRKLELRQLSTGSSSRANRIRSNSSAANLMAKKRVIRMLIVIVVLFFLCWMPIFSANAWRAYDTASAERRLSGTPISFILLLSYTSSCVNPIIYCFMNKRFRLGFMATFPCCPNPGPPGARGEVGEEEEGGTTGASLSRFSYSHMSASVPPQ

[2] = target: T2, Gastrin/cholecystokinin type B receptor (Homo sapiens, UniProt P32239); assay: Displacement of [125I]CCK8S from human CCK2R
T2 sequence (P32239 whole entry): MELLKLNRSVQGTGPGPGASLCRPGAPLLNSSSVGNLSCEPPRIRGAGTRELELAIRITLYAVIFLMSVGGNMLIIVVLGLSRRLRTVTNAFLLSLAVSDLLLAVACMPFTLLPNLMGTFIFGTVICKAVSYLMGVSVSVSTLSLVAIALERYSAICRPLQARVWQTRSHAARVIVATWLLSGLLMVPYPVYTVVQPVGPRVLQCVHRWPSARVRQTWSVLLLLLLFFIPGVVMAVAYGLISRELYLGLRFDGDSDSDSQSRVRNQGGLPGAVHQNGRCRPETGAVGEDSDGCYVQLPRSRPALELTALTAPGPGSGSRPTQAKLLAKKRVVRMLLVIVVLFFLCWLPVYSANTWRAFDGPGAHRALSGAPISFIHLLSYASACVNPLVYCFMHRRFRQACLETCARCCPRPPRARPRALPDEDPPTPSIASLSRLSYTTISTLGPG
How it was run: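 Radioligand competition binding at human CCK-2R against [125I]-CCK-8S. The pIC50 is the concentration displacing 50% of tracer binding, converted to pKi by the Cheng–Prusoff method.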

[3] = Metabolic stability in human liver microsome assessed as compound remaining after 30 mins; type: ADME; details: liver microsomes, read-out: Stability
How it was run: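 Incubation for 30 min with pooled human liver microsome preparations (n = 20). Stability is expressed as percent of parent remaining.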

[4] = Clearance in rat at 2 umol/kg, iv; type: ADME, organism-based; details: in vivo
How it was run: (§1)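 Rat pharmacokinetics after an intravenous dose of […]. Clearance and half-life were derived from the iv dosing.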

[5] = Half life in rat at 2 umol/kg, iv; type: ADME, organism-based; details: in vivo; how it was run: as §1
[6] = Bioavailability in rat at 2 umol/kg, po; type: ADME, organism-based; details: in vivo
How it was run: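 Rat oral dosing at […]. Bioavailability is reported as relative fraction absorbed (%F) from the po dose.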

SMILES | Ki [1] | Ki [2] | remaining at 0.5 h [3] | clearance [4] | half-life [5] | bioavailability [6]
O=C(c1ccc(Br)cc1NS(=O)(=O)c1cccc2[nH]cnc12)N1CCCCC1 | > 10 µM | 1.58 µM | – | – | – | –
Cn1nnc2c(S(=O)(=O)Nc3cc(Br)ccc3C(=O)N3CCCCC3)cccc21 | > 10 µM | 2 µM | – | – | – | –
O=C(c1ccc(Br)cc1NS(=O)(=O)c1cccc2scnc12)N1CCCCC1 | > 10 µM | 0.0794 µM | – | – | – | –
Cn1nc2cccc(S(=O)(=O)Nc3cc(Br)ccc3C(=O)N3CCCCC3)c2n1 | > 10 µM | 0.794 µM | – | – | – | –
O=C(NCc1ccc(Cl)cc1)c1ccc(Br)cc1NS(=O)(=O)c1cccc2nsnc12 | > 10 µM | 0.501 µM | – | – | – | –
Cc1nc2cccc(S(=O)(=O)Nc3cc(Br)ccc3C(=O)N3CCCCC3)c2s1 | > 10 µM | 5.01 µM | – | – | – | –
Cn1nc2ccc(S(=O)(=O)Nc3cc(Br)ccc3C(=O)N3CCCCC3)cc2n1 | > 10 µM | > 10 µM | – | – | – | –

Results, then the compound that gave them:

Ki [1] | Ki [2] | remaining at 0.5 h [3] | clearance [4] | half-life [5] | bioavailability [6] | SMILES
> 10 µM | – | 21% | 13.8 mL/min/kg | 20.4 min | 50% | O=C(c1ccc(Br)cc1NS(=O)(=O)c1cccc2nccnc12)N1CCCCC1
> 10 µM | 3.16 µM | – | – | – | – | O=C(c1ccc(Br)cc1NS(=O)(=O)c1ccc2ncsc2c1)N1CCCCC1
> 10 µM | 0.794 µM | – | – | – | – | O=C(c1ccc(Br)cc1NS(=O)(=O)c1cccc2ncsc12)N1CCCCC1
